Bioassay records as filed in PubChem.
GASC1 inh: blocks human GASC-1 (KDM4C) demethylase activity; Q9H3R0; GST-KDM4C 2-372, H3K9me3 peptide, LANCE TR-FRET; inhibition, % at 12.5 µM; 0.15% of 96,000 active; AID 720574;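 active = mean replicate inhibition above about 25%, with at least 55% of replicates also reaching it, limit read from the data, passing the limit was not always enough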
Target sequence (Q9H3R0 2-372 limits assumed): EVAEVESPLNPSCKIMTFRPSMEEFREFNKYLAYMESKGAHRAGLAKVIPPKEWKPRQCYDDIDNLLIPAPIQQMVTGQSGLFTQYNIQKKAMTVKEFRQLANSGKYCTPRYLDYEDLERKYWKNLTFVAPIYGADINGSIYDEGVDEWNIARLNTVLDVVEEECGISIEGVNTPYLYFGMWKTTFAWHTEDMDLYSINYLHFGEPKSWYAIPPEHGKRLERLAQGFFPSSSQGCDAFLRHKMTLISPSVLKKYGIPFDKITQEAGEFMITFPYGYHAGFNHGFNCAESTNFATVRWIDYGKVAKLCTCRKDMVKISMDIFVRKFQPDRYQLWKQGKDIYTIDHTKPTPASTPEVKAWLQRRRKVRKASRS
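Material: N-terminal GST-fused human GASC-1 (KDM4C) fragment, residues 2-372. Input: 10 nM enzyme. Incubation: enzyme reaction 30 min, then detection 60 min, both room temperature. Doses: one test concentration per compound. Read-out basis: inhibition from TR-FRET ratio decrease. Detection: LANCE TR-FRET, excitation 340 nm, emissions 618 and 671 nm.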
IDH1 mut inh: blocks human IDH1 R132H reductase activity; diaphorase/resazurin fluorescence, 60 min; inhibition, % at 10 µM; 0.18% of 70,000 active; AID 624101; in the data active = inhibition above about 34%
T cruzi growth-1: T. cruzi proliferation inhibition | AID 624255 | 5.9% of 77,000 active | inhibition, % at 8.34 µM | T. cruzi beta-gal in NIH3T3, GalScreen luminescence, 90 h;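 active = mean inhibition above about 93%, with at least 55% of replicates each passing it, limit read from the data, passing the limit was not always enough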
Pf Dd2 inh: blocks growth of Plasmodium falciparum Dd2 parasites. AID 1159554. P. falciparum Dd2 growth, SYBR Green, 72 h; active compounds read low. 2.3% of 94,000 active. activity change, % at 10 µM; in the data active = activity change below about -80%
T cruzi growth-2: inhibitors of T. cruzi proliferation; shares compounds with T cruzi growth-1; T. cruzi beta-gal in NIH3T3, GalScreen luminescence, 90 h; inhibition, % at 8.35 µM; AID 651739; 72% of 5,600 active;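 active = mean replicate inhibition above about 95% and at least 55% of replicates individually reaching it, limit read from the data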
T cruzi growth-3: inhibitors of T. cruzi proliferation | T. cruzi beta-gal in NIH3T3, GalScreen luminescence, 90 h | shares compounds with T cruzi growth-1 | 21% of 5,600 active | inhibition, % at 2.09 µM | AID 651740;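 active = mean inhibition above about 95%, with at least 55% of replicates also reaching it, limit read from the data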
3T3 cytotox: kills mouse NIH/3T3 fibroblasts | shares compounds with T cruzi growth-1 | NIH/3T3 viability, CellTiter-Glo ATP luminescence, 90 h | cytotoxicity (signal decrease), % at 8.35 µM | 14% of 5,600 active;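 active = mean signal decrease across replicates above about 35% based on untreated-well scatter, with enough replicates individually passing, limit read from the data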
NIH3T3 tox 2: kills mouse NIH/3T3 fibroblasts | shares compounds with T cruzi growth-1 | NIH/3T3 viability, CellTiter-Glo ATP luminescence, 90 h | inhibition, % at 24.9 µM | 56% of 5,600 active | AID 651744;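 active = mean loss of cell viability signal at or above a set limit, and enough replicates individually reaching it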
Of the large screens only hits and unclear results are named; the others gave an inactive call (follow-up assays come after a bar, where shown). This is a sample that favours compounds with a hit; in the whole collection about 5.9% have one here.

O=C(Cc1ccccn1)N1CCCCN2[C@@H](CO)[C@H](c3ccc(-c4ccccc4)cc3)[C@@H]2C1	T cruzi growth-1 105 (no result: IDH1 mut inh) | T cruzi growth-2 inconclusive | T cruzi growth-3 inactive | 3T3 cytotox inactive | NIH3T3 tox 2 inactive
CC(=O)OC1CCC2(C)C(CC[C@@H]3[C@@H]2CCC2(C)C(C4=CC(=O)OC4)CCC32O)C1 (some centres not stated)	none (no result: GASC1 inh, T cruzi growth-1, Pf Dd2 inh)
O=C(Cc1ccncc1)N1CCCCN2[C@H](CO)[C@H](c3ccc(C#Cc4ccccc4F)cc3)[C@H]2C1	T cruzi growth-1 inconclusive (no result: IDH1 mut inh) | T cruzi growth-2 104 | T cruzi growth-3 inactive | 3T3 cytotox inactive | NIH3T3 tox 2 103
O=C(Cc1ccccn1)N1CCCCN2[C@H](CO)[C@H](c3ccc(C#Cc4ccccc4)cc3)[C@H]2C1	T cruzi growth-1 105 (no result: IDH1 mut inh) | T cruzi growth-2 102 | T cruzi growth-3 inactive | 3T3 cytotox 52 | NIH3T3 tox 2 107
O=C(Cc1ccccn1)N1CCCCN2[C@H](CO)[C@@H](c3ccc(-c4ccccc4)cc3)[C@H]2C1	none (no result: IDH1 mut inh)
CN(C)CC#Cc1ccc([C@@H]2[C@@H](CO)N3CCCCN(C(=O)Cc4ccccn4)C[C@@H]23)cc1	none (no result: IDH1 mut inh)
O=C(Cc1ccccc1)N1CCCCN2[C@H](CO)[C@@H](c3ccc(C#Cc4ccccc4)cc3)[C@@H]2C1	T cruzi growth-1 106 (no result: IDH1 mut inh) | T cruzi growth-2 100 | T cruzi growth-3 inactive | 3T3 cytotox inactive | NIH3T3 tox 2 106
CC=Cc1ccc2n(c1=O)C[C@H]1[C@H](CO)[C@@H](C(=O)OC)[C@@H]2N1S(=O)(=O)c1cccc(C)c1 (mixture of isomers)	T cruzi growth-1 107 (no result: IDH1 mut inh, Pf Dd2 inh) | T cruzi growth-2 102 | T cruzi growth-3 inactive | 3T3 cytotox inactive | NIH3T3 tox 2 inactive
COc1ccc(C#Cc2ccc([C@H]3[C@H]4CN(C(=O)Cc5ccccc5)CCCCN4[C@H]3CO)cc2)cc1	none (no result: IDH1 mut inh)
O=C(Cc1ccccc1)N1CCCCN2[C@H](CO)[C@@H](c3ccc(C#Cc4ccccc4)cc3)[C@H]2C1	T cruzi growth-1 118 (no result: IDH1 mut inh) | T cruzi growth-2 97 | T cruzi growth-3 inactive | 3T3 cytotox 58 | NIH3T3 tox 2 105
